Reference: ChEMBL document CHEMBL1154117, “Synthesis and evaluation of a novel series of quinoline derivatives with immunosuppressive activity” (Bioorg Med Chem, 2009)

Experiments:
[1] = Immunosuppressive activity in BALB/c mouse splenocytes assessed as inhibition of concanavalin A-induced cell proliferation at 30 uM after 48 hrs by MTT assay; format: functional; conditions: Splenocyte
In short: (§1)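 Spleen cells (5 × 10⁵) from male BALB/c mice aged 6–8 weeks, erythrocytes lysed, stimulated with ConA 5 μg/mL in RPMI-1640/10% FBS. Compounds diluted from DMSO stock. ConA-stimulated cells used as control. Proliferation read by MTT added 4 h before end of culture, SDS/DMF lysis for 6 h, absorbance at 570 nm.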

[2] = Cytotoxicity against BALB/c mouse splenocytes at 10 uM after 48 hrs by MTT assay; format: cell-based, Splenocyte; conditions: read-out: INH
In short: (§2)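 BALB/c spleen single-cell suspension, erythrocytes depleted with Tris-buffered NH4Cl (0.155 M NH4Cl, 16.5 mM Tris, pH 7.2). Cells cultured in RPMI-1640 with 10% FBS and compound diluted from DMSO stock (0.1% DMSO in control). Medium-alone cells served as control. MTT (5 mg/mL) added 4 h before end of culture, then SDS/DMF lysis buffer (pH 7.2) for 6 h. Absorbance read at 570 nm and growth inhibition % calculated.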

[3] = Cytotoxicity against BALB/c mouse splenocytes at 100 uM after 48 hrs by MTT assay; format: cell-based, Splenocyte; conditions: read-out: INH; in short: as §2
[4] = Cytotoxicity against BALB/c mouse splenocytes at 30 uM after 48 hrs by MTT assay; format: cell-based, Splenocyte; conditions: read-out: INH; in short: as §2
[5] = Immunosuppressive activity in BALB/c mouse splenocytes assessed as inhibition of concanavalin A-induced cell proliferation at 100 uM after 48 hrs by MTT assay; format: functional; conditions: Splenocyte; in short: as §1
[6] = Immunosuppressive activity in BALB/c mouse splenocytes assessed as inhibition of concanavalin A-induced cell proliferation at 10 uM after 48 hrs by MTT assay; format: functional; conditions: Splenocyte; in short: as §1

SMILES	inhibition at 30 µM [1]	cytotoxicity at 48 h, 10 µM [2]	cytotoxicity at 48 h, 100 µM [3]	cytotoxicity at 48 h, 30 µM [4]	inhibition at 100 µM [5]	inhibition at 10 µM [6]
COc1cc(OC)c2c(=O)cc[nH]c2c1	3.7%	6.1%	7.5%	7.8%	12.3%	0.1%
COc1cc(OC)c2c(OC(=O)c3ccccc3)ccnc2c1	13.1%	0%	7.7%	4.6%	35.4%	6.2%
COc1cc(OC)c2c(OC(=O)c3cccc(I)c3)ccnc2c1	50.5%	3%	11.6%	5.6%	85.2%	24.7%
COc1cc(OC)c2c(OC(=O)c3cccc(Br)c3)ccnc2c1	48.8%	1.7%	21%	1.7%	91%	16.9%
COc1cc(OC)c2c(OC(=O)c3cc([N+](=O)[O-])cc([N+](=O)[O-])c3)ccnc2c1	5.1%	3.4%	13.4%	9.5%	5.6%	6.3%
COc1cc(OC)c2c(O[C@@H]3O[C@H](CO)[C@H](O)[C@H](O)[C@H]3O)ccnc2c1	11.2%	6.2%	17%	4.2%	17.8%	4.2%
COc1cc(OC)c2c(=O)cc(C)[nH]c2c1	35.4%	6.5%	23.6%	14.7%	57.2%	15.9%
COc1cc(OC)c2c(O[C@@H]3OC[C@@H](O)[C@H](O)[C@H]3O)ccnc2c1	14.9%	6.9%	11.2%	9.1%	41%	10.3%
COc1cc(OC)c2c(OC(=O)c3ccc(I)cc3)ccnc2c1	47.2%	6%	23.4%	6.6%	91.3%	26.4%
COc1cc(OC)c2c(OC(=O)c3cc(Cl)cc(Cl)c3)ccnc2c1	5.1%	3.4%	7.2%	10.7%	7.9%	3.9%
COc1cc(OC)c2c(OC(=O)c3ccccc3F)ccnc2c1	14.3%	7.7%	19.5%	12.8%	31%	9.3%
COc1cc(OC)c2c(OC(=O)c3ccc(Br)cc3)ccnc2c1	17.5%	8.6%	20.7%	7.3%	48.2%	9.2%
COc1cc(OC)c2c(OC(=O)c3ccccc3OC)ccnc2c1	35.2%	10.3%	47.9%	17.6%	85.3%	11.3%
CCCCCCCC/C=C\CCCCCCCC(=O)Oc1ccnc2cc(OC)cc(OC)c12	8.5%	4.1%	7.2%	8.8%	22.2%	4.4%
COc1cc(OC)c2c(OC(C)=O)ccnc2c1	9.7%	8.3%	11.3%	11.2%	22.7%	4.1%
COc1cc(OC)c2c(OC(=O)c3ccccc3)cc(C)nc2c1	34.8%	-7.6%	13.7%	-0.2%	81.5%	5.7%
